From ChEMBL document CHEMBL1135730, “Nanomolar small molecule inhibitors for alphav(beta)6, alphav(beta)5, and alphav(beta)3 integrins” (J Med Chem, 2002)

Legend:
Integrin alpha-V/beta-5 [1] = molecular target: T1, Integrin alpha-V/beta-5 (Homo sapiens, UniProt P06756+P18084); experiment: Inhibition of integrin alpha-v/beta-5 mediated UCLAP-3 cell adhesion on vitronectin; assay type: functional, cell-based
Procedure, shortened: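 UCLAP-3 human lung adenocarcinoma cells attach to vitronectin exclusively via αvβ5. Freshly harvested cells were plated on vitronectin-coated surfaces into serial inhibitor dilutions. Attachment was measured at 1 h by lysosomal hexosaminidase cell count. IC50 by curve fitting, mean of two independent determinations.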

Integrin alpha-V/beta-6 [2] = molecular target: T2, Integrin alpha-V/beta-6 (Homo sapiens, UniProt P06756+P18564); experiment: Inhibition of integrin alpha-v/beta-6 mediated UCLAP-3 cell adhesion to fibronectin; assay type: functional, cell-based
Integrin alpha-V/beta-6 [3] = molecular target: T2, Integrin alpha-V/beta-6; experiment: Inhibition of fibronectin binding to recombinant human alphaV-beta6 integrin; assay type: protein-complex assay
Procedure, shortened: (§1)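 Isolated-integrin ELISA. Plates were coated by adsorption from neutral buffer with 1 µg mL^-1 integrin: recombinant human αvβ3, αvβ5 or αvβ6, or αIIbβ3 isolated from human platelets. The plate was blocked with BSA. Biotinylated ligand (1 µg mL^-1) was added with serial inhibitor dilutions: human serum vitronectin for αvβ3/αvβ5, fibronectin for αvβ6, fibrinogen for αIIbβ3. Bound biotin was detected with peroxidase anti-biotin and TMB.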

Integrin alpha-V/beta-5 [4] = molecular target: T1, Integrin alpha-V/beta-5; experiment: Inhibition of vitronectin binding to recombinant human alphaV-beta5 integrin; assay type: protein-complex assay; procedure, shortened: as §1
[5] = molecular target: Integrin alpha-IIb/beta-3 (Homo sapiens, UniProt P05106+P08514); experiment: Inhibition of fibrinogen binding to human platelet glycoprotein alpha IIb beta3 integrin
Integrin alpha-V/beta-3 [6] = molecular target: T3, Integrin alpha-V/beta-3 (Homo sapiens, UniProt P05106+P06756); experiment: Inhibition of integrin alpha-v/beta-3 mediated M21 cell adhesion to vitronectin with monoclonal antibody P1F6; assay type: functional, cell-based
Procedure, shortened: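 M21 human melanoma cells were freshly harvested and plated on vitronectin-coated surfaces into serial inhibitor dilutions, with αvβ5-blocking mAb P1F6 present so attachment is αvβ3-dependent. Attached cells were counted after 1 h by lysosomal hexosaminidase. IC50 by curve fitting, mean of two independent determinations.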

Integrin alpha-V/beta-3 [7] = molecular target: T3, Integrin alpha-V/beta-3; experiment: Inhibition of vitronectin binding to recombinant human alphaV-beta3 integrin; assay type: protein-complex assay; procedure, shortened: as §1

T2 sequence (P06756 31-889 limits assumed): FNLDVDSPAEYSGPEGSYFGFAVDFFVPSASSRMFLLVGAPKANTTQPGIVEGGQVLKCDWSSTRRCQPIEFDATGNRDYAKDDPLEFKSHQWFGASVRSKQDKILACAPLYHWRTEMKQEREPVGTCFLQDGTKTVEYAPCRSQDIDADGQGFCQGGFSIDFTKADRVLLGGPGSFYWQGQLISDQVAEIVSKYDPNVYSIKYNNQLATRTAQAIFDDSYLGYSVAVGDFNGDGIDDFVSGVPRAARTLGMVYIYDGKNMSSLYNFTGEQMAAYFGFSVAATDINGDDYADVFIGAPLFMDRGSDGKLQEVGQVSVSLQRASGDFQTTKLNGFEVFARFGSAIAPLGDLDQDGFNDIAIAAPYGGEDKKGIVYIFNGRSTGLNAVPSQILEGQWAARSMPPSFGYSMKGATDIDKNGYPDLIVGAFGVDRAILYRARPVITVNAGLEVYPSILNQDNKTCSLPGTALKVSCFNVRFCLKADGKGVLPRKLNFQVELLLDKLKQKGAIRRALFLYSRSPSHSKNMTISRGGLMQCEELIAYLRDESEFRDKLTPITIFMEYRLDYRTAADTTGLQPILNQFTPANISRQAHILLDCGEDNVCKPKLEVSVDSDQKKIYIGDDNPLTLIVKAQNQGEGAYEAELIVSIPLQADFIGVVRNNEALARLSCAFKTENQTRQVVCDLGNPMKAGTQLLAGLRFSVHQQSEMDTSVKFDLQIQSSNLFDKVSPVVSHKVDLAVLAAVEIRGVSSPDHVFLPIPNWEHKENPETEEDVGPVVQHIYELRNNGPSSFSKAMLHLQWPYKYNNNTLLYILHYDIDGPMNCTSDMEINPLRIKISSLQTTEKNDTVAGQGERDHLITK
T2 sequence (P06756 891-1048 limits assumed): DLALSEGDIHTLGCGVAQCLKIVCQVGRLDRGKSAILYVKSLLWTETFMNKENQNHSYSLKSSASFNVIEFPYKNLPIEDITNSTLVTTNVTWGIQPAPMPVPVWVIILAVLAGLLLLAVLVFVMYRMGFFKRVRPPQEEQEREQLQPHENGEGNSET
T2 sequence (P18564 22-788 limits assumed): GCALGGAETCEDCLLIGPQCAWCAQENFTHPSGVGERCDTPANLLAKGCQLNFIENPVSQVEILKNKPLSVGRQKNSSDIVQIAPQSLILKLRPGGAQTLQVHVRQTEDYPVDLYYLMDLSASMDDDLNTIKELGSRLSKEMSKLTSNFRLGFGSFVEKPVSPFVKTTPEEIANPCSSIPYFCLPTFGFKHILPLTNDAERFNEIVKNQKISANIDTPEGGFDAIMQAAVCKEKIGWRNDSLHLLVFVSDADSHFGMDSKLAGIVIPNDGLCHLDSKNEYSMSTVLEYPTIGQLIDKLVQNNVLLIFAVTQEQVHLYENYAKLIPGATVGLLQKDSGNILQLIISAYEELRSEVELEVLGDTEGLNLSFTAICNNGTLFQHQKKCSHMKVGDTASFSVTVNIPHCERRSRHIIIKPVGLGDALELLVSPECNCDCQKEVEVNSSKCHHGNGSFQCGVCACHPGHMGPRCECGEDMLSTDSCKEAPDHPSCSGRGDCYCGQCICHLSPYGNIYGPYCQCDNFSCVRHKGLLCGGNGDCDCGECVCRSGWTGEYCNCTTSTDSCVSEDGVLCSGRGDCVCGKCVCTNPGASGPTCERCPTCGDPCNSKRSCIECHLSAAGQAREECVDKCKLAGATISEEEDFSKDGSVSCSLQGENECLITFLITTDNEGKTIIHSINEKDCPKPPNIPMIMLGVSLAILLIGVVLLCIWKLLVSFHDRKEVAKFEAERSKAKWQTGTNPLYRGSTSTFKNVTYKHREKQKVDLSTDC
T1 sequence (P06756 31-889 limits assumed): as the sequence (P06756 31-889 limits assumed) above
T1 sequence (P06756 891-1048 limits assumed): as the sequence (P06756 891-1048 limits assumed) above
T1 sequence (P18084 24-799 limits assumed): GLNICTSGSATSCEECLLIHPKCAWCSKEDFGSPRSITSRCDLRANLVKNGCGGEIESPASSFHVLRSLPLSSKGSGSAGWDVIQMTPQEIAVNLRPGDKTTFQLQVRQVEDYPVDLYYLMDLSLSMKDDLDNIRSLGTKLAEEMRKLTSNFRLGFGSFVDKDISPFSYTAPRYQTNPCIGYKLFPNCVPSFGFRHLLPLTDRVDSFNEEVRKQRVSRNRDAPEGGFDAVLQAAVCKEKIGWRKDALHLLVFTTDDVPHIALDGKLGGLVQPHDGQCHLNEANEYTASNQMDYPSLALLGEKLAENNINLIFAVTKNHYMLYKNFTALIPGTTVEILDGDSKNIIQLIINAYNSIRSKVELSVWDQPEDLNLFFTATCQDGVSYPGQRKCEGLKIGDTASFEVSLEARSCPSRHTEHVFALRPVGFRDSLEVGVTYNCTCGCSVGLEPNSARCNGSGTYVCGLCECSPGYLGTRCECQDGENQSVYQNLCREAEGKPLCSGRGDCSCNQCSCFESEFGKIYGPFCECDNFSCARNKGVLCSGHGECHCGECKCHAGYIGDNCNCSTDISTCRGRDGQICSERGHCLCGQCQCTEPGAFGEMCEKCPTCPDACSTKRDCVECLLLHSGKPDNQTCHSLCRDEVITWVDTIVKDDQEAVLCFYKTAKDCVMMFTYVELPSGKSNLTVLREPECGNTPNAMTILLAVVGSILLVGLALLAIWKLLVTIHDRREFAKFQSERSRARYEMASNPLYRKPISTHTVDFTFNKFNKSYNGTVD
T3 sequence (P05106 27-788 limits assumed): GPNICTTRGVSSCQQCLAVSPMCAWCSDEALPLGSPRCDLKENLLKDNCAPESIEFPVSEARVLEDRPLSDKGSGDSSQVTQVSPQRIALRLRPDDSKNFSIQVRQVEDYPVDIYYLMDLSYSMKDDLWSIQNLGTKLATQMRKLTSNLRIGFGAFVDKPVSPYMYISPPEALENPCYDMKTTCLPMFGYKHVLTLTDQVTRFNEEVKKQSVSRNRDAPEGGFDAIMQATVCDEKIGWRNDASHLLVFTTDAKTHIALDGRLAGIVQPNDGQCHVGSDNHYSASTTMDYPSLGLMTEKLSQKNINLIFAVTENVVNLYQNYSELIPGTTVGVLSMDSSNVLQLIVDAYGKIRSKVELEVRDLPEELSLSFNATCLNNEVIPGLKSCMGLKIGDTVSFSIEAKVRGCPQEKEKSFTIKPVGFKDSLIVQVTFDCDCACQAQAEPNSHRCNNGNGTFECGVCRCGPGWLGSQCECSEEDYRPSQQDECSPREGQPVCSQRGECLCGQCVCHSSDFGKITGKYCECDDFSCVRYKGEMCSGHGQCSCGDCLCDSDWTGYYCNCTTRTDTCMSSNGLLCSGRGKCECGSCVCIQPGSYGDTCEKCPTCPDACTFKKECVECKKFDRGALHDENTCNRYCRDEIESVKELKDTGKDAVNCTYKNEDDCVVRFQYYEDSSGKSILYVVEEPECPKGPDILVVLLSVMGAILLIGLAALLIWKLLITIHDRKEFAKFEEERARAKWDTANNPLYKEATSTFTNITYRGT
T3 sequence (P06756 31-889 limits assumed): as the sequence (P06756 31-889 limits assumed) above
T3 sequence (P06756 891-1048 limits assumed): as the sequence (P06756 891-1048 limits assumed) above
Integrin alpha-IIb/beta-3, sequence (P05106 27-788 limits assumed): as the sequence (P05106 27-788 limits assumed) above
Integrin alpha-IIb/beta-3, sequence (P08514 32-887 limits assumed): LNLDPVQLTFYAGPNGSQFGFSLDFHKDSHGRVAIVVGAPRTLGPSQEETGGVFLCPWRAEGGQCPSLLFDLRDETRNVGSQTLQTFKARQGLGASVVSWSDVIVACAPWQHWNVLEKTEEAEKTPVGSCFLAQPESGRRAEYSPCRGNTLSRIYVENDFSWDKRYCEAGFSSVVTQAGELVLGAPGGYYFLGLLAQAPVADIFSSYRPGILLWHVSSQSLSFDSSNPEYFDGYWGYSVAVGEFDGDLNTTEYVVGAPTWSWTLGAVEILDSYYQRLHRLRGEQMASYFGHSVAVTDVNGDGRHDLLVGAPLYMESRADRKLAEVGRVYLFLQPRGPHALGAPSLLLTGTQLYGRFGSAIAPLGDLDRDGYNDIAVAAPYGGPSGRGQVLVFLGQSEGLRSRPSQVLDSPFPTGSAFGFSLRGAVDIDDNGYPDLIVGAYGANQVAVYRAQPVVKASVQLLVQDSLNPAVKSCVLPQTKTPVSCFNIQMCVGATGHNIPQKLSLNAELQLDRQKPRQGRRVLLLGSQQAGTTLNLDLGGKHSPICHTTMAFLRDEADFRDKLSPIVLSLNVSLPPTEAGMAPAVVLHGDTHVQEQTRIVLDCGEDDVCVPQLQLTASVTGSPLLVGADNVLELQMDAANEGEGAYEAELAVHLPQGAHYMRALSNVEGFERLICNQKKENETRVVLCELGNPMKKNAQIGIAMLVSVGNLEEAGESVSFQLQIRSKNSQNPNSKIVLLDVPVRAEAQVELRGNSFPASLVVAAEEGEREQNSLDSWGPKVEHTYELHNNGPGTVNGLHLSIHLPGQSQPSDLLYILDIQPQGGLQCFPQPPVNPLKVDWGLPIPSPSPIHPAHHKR
Integrin alpha-IIb/beta-3, sequence (P08514 891-1039 limits assumed): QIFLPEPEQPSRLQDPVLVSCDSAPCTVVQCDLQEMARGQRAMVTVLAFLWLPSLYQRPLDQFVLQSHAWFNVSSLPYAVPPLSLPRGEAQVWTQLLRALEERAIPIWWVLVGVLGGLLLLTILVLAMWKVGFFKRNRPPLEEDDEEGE

Row | SMILES | IC50 (Integrin alpha-V/beta-5 [1]) [nM] | IC50 (Integrin alpha-V/beta-6 [2]) [nM] | IC50 (Integrin alpha-V/beta-6 [3]) [nM] | IC50 (Integrin alpha-V/beta-5 [4]) [nM] | IC50 [5] [nM] | IC50 (Integrin alpha-V/beta-3 [6]) [nM] | IC50 (Integrin alpha-V/beta-3 [7]) [nM]
1 | C[C@H]1C(=O)N[C@@H](CCCN=C(N)N)C(=O)NCC(=O)N[C@@H](CC(=O)O)C(=O)N[C@H](Cc2ccccc2)C(=O)N1C | 1300 | 37000 | 2400 | 662 | 6000 | 3900 | –
2 | N=C(N)NCCCCC(=O)NNC(=O)NC(CC(=O)O)c1ccccc1 (centres undefined) | 43000 | 9600 | 460 | 26 | – | > 50000 | –
3 | Cc1ccnc(NCCCC(=O)NCC(=O)NC(CC(=O)O)c2ccc(-c3cccc4ccccc34)cc2)c1 (centres undefined) | 20000 | 200 | 0.04 | 5170 | 4230 | 3000 | 8
4 | Cc1ccnc(NCCCCC(=O)NNC(=O)NC(CC(=O)O)c2cc(Cl)cc(Cl)c2)c1 (centres undefined) | 5000 | 300 | 1.7 | 2500 | > 10000 | 12000 | 64
5 | Cc1ccnc(NCCCCC(=O)NNC(=O)CC(CC(=O)O)c2ccc(-c3ccccc3)cc2)c1 (centres undefined) | 24000 | 3800 | 53 | 8700 | 3000 | 970 | 4
6 | Cc1ccnc(NCCCCCCC(=O)NC(CC(=O)O)c2cccc([N+](=O)[O-])c2)c1 (centres undefined) | 21000 | 2100 | 61 | 1600 | 580 | > 50000 | 53
7 | Cc1ccnc(NCCCCC(=O)NCC(=O)NC(CC(=O)O)c2cc(Cl)cc(Cl)c2)c1 (centres undefined) | 2000 | 300 | 0.4 | 350 | > 10000 | 16000 | 53
8 | Cc1ccnc(NCCCC(=O)NCC(=O)NC(CC(=O)O)c2cccc(OC(F)(F)F)c2)c1 (centres undefined) | 27000 | 30 | 0.15 | 39 | > 10000 | 24000 | 14
9 | Cc1ccnc(NCCCCC(=O)NNC(=O)CC(CC(=O)O)c2cc(Cl)cc(Cl)c2)c1 (centres undefined) | 18000 | 1600 | 44 | 5700 | > 10000 | 20000 | 6
10 | O=C(O)CC(NC(=O)CNC(=O)CCCCNc1ccccn1)c1ccc(-c2ccccc2)cc1 (centres undefined) | 26000 | 100 | 0.6 | 2670 | 4050 | 9500 | 0.45
11 | O=C(O)CC(NC(=O)CNC(=O)CCCNc1ccccn1)c1cccc([N+](=O)[O-])c1 (centres undefined) | 1200 | 90 | 4 | 42 | 7300 | 6900 | 13
